We go through 42 compounds from PubChem BioAssay AID463210 (The Scripps Research Institute Molecular Screening Center, 2010).

The structures appear in SMILES notation. About 300 (0.091%) of roughly 330,000 compounds were called active.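 How the source made its calls: active means percent activation above the screen-wide mean plus 3 SD (cut at about 25% in these data); inactive means the rest.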 The list comes from a sample in which actives are over-represented; it also holds similar structures and randomly drawn compounds.

Caspase-7 (Homo sapiens), sequence (P55210 whole entry D23A/D198A/D206A): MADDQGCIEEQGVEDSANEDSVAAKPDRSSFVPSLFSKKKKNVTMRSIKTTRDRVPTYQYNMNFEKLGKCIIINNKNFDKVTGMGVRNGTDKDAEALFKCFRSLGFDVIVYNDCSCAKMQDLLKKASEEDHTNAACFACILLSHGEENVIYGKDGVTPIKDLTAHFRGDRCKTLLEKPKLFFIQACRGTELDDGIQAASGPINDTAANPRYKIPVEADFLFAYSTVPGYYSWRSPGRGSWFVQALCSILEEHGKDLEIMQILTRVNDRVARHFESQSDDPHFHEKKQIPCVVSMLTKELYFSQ

The test addresses Caspase-7 (Homo sapiens) (UniProt P55210). The test can be described thus: procaspase-7 activators, primary screen, counter-screen for procaspase-3 activator project, biochemical, absorbance, HTS, human (AID 463210). To be noted: recombinant procaspase-7, Ac-DEVD-pNA absorbance 405 nm; at 8.5 µM; hits give high values; D23A/D198A/D206A triple mutant, cannot self-cleave; scale: DMSO 0, 5 µM enzyme 100. The method, boiled down:
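System: Procaspase-7 triple mutant (PC-7 D3A); measure: % activation from two-timepoint absorbance difference, scaled to controls; times: 1 h compound preincubation, 2 h substrate cleavage, 25 °C; also added: Ac-DEVD-pNA substrate, 400 µM as added; measured by: Epi-absorbance of released pNA at 405 nm, two timepoints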
(The purpose of a counterscreen is to sort out artefacts and off-target activity.)
Regarding `O=C(O)CCS(=O)(=O)c1ccc(-c2ccccc2)cc1`, the activation is 6.38% (inactive). To `CON(C)S(=O)(=O)c1ccc2c(c1)NC(=O)C1CCCN21` (configuration not stated) belongs -0.92% (inactive); to `CC(=O)Nc1ccc(NS(=O)(=O)c2cc(C)sc2C)cc1`, 4.24% (inactive). To `Cc1nc(SCC(=O)N2CCc3ccccc3C2)c2c(C)c(C)sc2n1` belongs 18.1% (inactive). To `O=C(NC1CCCC1)C(NS(=O)(=O)c1ccc(Br)s1)c1ccccc1` (configuration not stated) belongs -4.82% (inactive). As to `CC(C(=O)NCCc1ccc(S(N)(=O)=O)cc1)N1C(=O)CC(C)(C)Sc2ccccc21` (configuration not stated), the activation was -4.12% (inactive).

On to `COc1ccccc1N=C(C)C1=C(O)COC1=O`, for which the activation was 0.79% (inactive).

On to `COc1ccc(NC(=O)c2cccc3c2C(=O)N(CC2CCCO2)C3)cc1OC` (configuration not stated), for which the activation is 9.62% (inactive).

As for `O=C(Cc1coc2ccc3ccccc3c12)NCc1cccs1`, the activation was 9.96% (inactive).

With `CCOC(=O)N1CCN(C(=O)c2ccccc2SCC(=O)NCC2CCCCC2)CC1`, the activation is -1.95% (inactive). To `CC(C)C(=O)N1CCN(c2nc(-c3ccccc3)c3c(c2C#N)CC(C)(C)OC3)CC1` belongs 12.1% (inactive); to `COC(=O)c1ccc(NS(=O)(=O)c2cc3c4c(c2)C(C)C(=O)N4CCC3)cc1` (configuration not stated), 8.38% (inactive); to `CCCCCCCC[n+]1cccc(C(=O)N2c3c(nc(N)[nH]c3=O)NC(C)C2C)c1` (configuration not stated), -2.79% (inactive). To `CC(C)CN1CCNC(=O)C1CC(=O)N(C)CC1CCOCC1` (configuration not stated) belongs -1.75% (inactive). As to `O=C(NC1CCc2ccccc21)C12CN(Cc3ccccc3)CC1C(c1cccc([N+](=O)[O-])c1)=NO2` (configuration not stated), the activation was 7.39% (inactive). Take `CCc1nnc(NC(=O)[C@@H](NC(=O)c2cccc(C)c2)C(C)C)s1`: the activation is -9.68% (inactive). Under `COc1ccc(NC(=O)C2CCN(S(=O)(=O)c3ccc4[nH]c(=O)oc4c3)CC2)c(OC)c1` stands -1.26% (inactive); under `CCN(CCNC(=O)C1=C(C)C(=O)OC12CCC(C)CC2)c1ccccc1` (configuration not stated), -6.83% (inactive).

With `Cn1cnnc1SCc1nnc(-c2ccccc2Br)o1`, the activation is 2.67% (inactive). On to `Cc1ccc(C)c(NS(=O)(=O)c2c(C)[nH]c(C)c2C(=O)N2CCCCC2)c1`, for which the activation was 4.13% (inactive). With `CC(C)C(c1nnnn1C(C)(C)C)N1CCN(Cc2cccnc2)CC1` (configuration not stated), the activation was -6.66% (inactive). With `COc1ccc(Nc2ncnc3sc(-c4ccccc4)cc23)c(OC)c1`, the activation was 47.3% (active).

In the case of `CCn1c(O)c2ccc(C(=O)N=NC(=O)c3cccnc3)cc2c1O`, the activation was -2.1% (inactive). Turning to `Nc1ncnc(Nc2cccc(Cl)c2Cl)n1`, the activation is 1.33% (inactive). As to `Cc1ccc(S(=O)(=O)N2CCC3(CC2)OCCO3)c(C)c1`, the activation was 7.32% (inactive). To `CCCCn1c(-c2cccc(C)c2)nc2cc3[nH]c(=O)c(C(C)C)nc3cc21` belongs 11.3% (inactive); to `Cc1ccccc1N(C(=O)CNC(=O)c1cccs1)C(C(=O)NC1CCCC1)c1ccncc1` (configuration not stated), 2.19% (inactive). Consider `COc1ccc(/C=N/Nc2ccccc2C(=O)O)cc1`, for which the activation was -19.5% (inactive).

`CCOC(=O)C1CCN(C(=O)COC(=O)C2CCN(S(=O)(=O)c3ccc4c(c3)OCCO4)CC2)CC1`: the activation is 2.16% (inactive). For the compound `Cc1ncn2cc(-c3ccc(Cl)cc3Cl)[nH]c(=O)c12`, the activation was 10.9% (inactive). Regarding `CCCCc1ccc(NS(=O)(=O)c2cccc(C(=O)N3CCCN(C)CC3)c2)cc1`, the activation was -3.56% (inactive).

`CCc1c(C)c2ccc(OC3CCCCC3=O)cc2oc1=O` (configuration not stated): the activation is 4.02% (inactive). With `Cc1ccc(-c2csc(N3CCN(c4cc5c(cc4Cl)nc(-c4ccncc4)n5CCOCCO)CC3)n2)cc1`, the activation was 1.55% (inactive). Under `CC(OC(=O)c1ccc2noc(-c3ccccc3)c2c1)C(N)=O` (configuration not stated) stands -10.9% (inactive); under `CN1CCN(C(=O)C2=C[C@H](c3ccc4c(c3)OCO4)C[C@H](OCc3ccc(CO)cc3)O2)CC1`, 0.27% (inactive). To `Oc1ccc(-c2onc3ccc(Cl)cc23)cc1` belongs -16.8% (inactive); to `CCOC(=O)CN1C(=O)C(=O)c2cc(C)ccc21`, 3.45% (inactive). Consider `N#Cc1ccccc1CN1C(=O)S/C(=C/c2cccn2-c2cccc(C(=O)O)c2)C1=O`, for which the activation is -18.8% (inactive). Regarding `COc1ccc(C2(C)ON(c3ccccc3C(F)(F)F)C2=O)cc1` (configuration not stated), the activation was 2.15% (inactive). As to `Cc1c(C(=O)N(Cc2ccccc2)Cc2cccnc2)cnn1-c1ccc(F)cc1`, the activation was 3.32% (inactive). Under `COc1ccc(-c2sc3ccc(OC)cc3c2C#Cc2ccccn2)cc1` stands 25.1% (inactive); under `COc1ccc(CN(C)Cc2nc3cc(OC)c(OC)cc3c(=O)[nH]2)c(OC)c1`, 4.38% (inactive).
